According to ChEMBL document CHEMBL4823261, “Grincamycins P-T: Rearranged Angucyclines from the Marine Sediment-Derived Streptomyces sp. CNZ-748 Inhibit Cell Lines of the Rare Cancer Pseudomyxoma Peritonei” (J Nat Prod, 2021):

Experiments:
[1] = Cytotoxicity against human C09-1 cells assessed as inhibition of cell proliferation measured after 24 hrs by crystal violet staining assay; assay type: functional, cell-based; conditions: C09-1, 24 h
Outline: (§1)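 PMP-derived lines (ABX023-1, PMP457-2, PMP501-1) and mucinous colonic adenocarcinoma peritoneal metastasis line C09-1. Seeded at 30 000 cells/well in triplicate in Ham's F12 with 10% FBS, L-glutamine, insulin and sodium selenite. Grown 24 h at 37 °C, then treated for 24 h. Controls were DMSO vehicle, 5-fluorouracil and 10% EtOH dead-cell. Cells were stained with 0.2% crystal violet, solubilised in SDS/EtOH and read at OD595.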

[2] = Cytotoxicity against human PMP457-2 cells assessed as inhibition of cell proliferation measured after 24 hrs by crystal violet staining assay; assay type: functional, cell-based; conditions: PMP457-2, 24 h; outline: as §1
[3] = Cytotoxicity against human PMP501-1 cells assessed as inhibition of cell proliferation measured after 24 hrs by crystal violet staining assay; assay type: functional, cell-based; conditions: PMP501-1, 24 h; outline: as §1
[4] = Cytotoxicity against human ABX023-1 cells assessed as inhibition of cell proliferation measured after 24 hrs by crystal violet staining assay; assay type: functional, cell-based; conditions: ABX023-1, 24 h; outline: as §1
[5] = Stability of the compound in 0.1% TFA/MeOH solution measured after 12 hrs by LC/MS analysis; assay type: physicochemical
Outline: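 10 μg aliquots were incubated in 0.1% TFA in MeOH at 30 °C for 12 h, then dried under N2 and redissolved in MeOH. Analysed by UHPLC-DAD-ESI(±)MS on C18 with a water/MeCN gradient containing 0.1% formic acid. Compared against authentic standards run by the same method.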

Row | Structure (SMILES) | IC50 [1] | IC50 [2] | IC50 [3] | IC50 [4] | Stabilty [5]
1 | C[C@@H]1O[C@@H](O[C@H]2[C@H](O)C[C@H](c3ccc4c(c3O)C(=O)c3ccc(C[C@@](C)(O)CC(=O)O)c(O)c3C4=O)O[C@@H]2C)CC[C@@H]1O[C@H]1CC[C@H](O)[C@H](C)O1 | 32 µM | 23 µM | > 100 µM | 21 µM | –
2 | C[C@@H]1O[C@H]2O[C@@H]3[C@@H](C)O[C@@H](c4ccc5c(c4O)C(=O)c4ccc(C[C@@](C)(O)CC(=O)O)c(O)c4C5=O)C[C@H]3O[C@H]2C[C@@H]1O | 19 µM | > 100 µM | 23 µM | 14 µM | Stable
3 | C[C@@H]1O[C@@H](O[C@H]2[C@H](O)C[C@H](c3ccc4c(c3O)C(=O)c3ccc(C[C@](C)(CC(=O)O)O[C@H]5CC[C@H](O[C@H]6CC[C@H](O)[C@H](C)O6)[C@H](C)O5)c(O)c3C4=O)O[C@@H]2C)CC[C@@H]1O[C@H]1CC[C@H](O)[C@H](C)O1 | 38 µM | 11 µM | 18 µM | 45 µM | –
4 | C[C@@H]1O[C@@H](O[C@H]2[C@H](O)C[C@H](c3ccc4c(c3O)C(=O)c3c(O)cc(C[C@](C)(CC(=O)O)O[C@H]5CC[C@H](O[C@H]6CC[C@H](O)[C@H](C)O6)[C@H](C)O5)c(O)c3C4=O)O[C@@H]2C)CC[C@@H]1O[C@H]1CC[C@H](O)[C@H](C)O1 | 8.7 µM | 1.9 µM | 2.7 µM | 1.4 µM | –
5 | C[C@H]1O[C@@H](c2ccc3c(c2O)C(=O)c2ccc(C[C@@](C)(O)CC(=O)O)c(O)c2C3=O)C[C@@H](O)[C@@H]1O | 42 µM | 6.7 µM | 11 µM | 49 µM | Stable
6 | C[C@@H]1O[C@@H](O[C@H]2[C@H](O)C[C@H](c3ccc4c(c3O)C(=O)c3c(O)cc(C[C@@](C)(O)CC(=O)O)c(O)c3C4=O)O[C@@H]2C)CC[C@@H]1O[C@H]1CC[C@H](O)[C@H](C)O1 | 10 µM | 5.5 µM | 2.5 µM | 4.7 µM | –
7 | CSC1=CC(=O)[C@H](C)O[C@H]1O[C@H]1CC[C@H](O[C@H]2[C@H](O)C[C@H](c3ccc4c(c3O)C(=O)c3ccc(C[C@](C)(CC(=O)O)O[C@H]5CC[C@H](O[C@H]6CC[C@H](O)[C@H](C)O6)[C@H](C)O5)c(O)c3C4=O)O[C@@H]2C)O[C@H]1C | 61 µM | 7.8 µM | 3.9 µM | 13 µM | –
8 | O=c1[nH]cc(F)c(=O)[nH]1 [FLUOROURACIL] | 4 µM | 2 µM | 3.6 µM | 3.4 µM | –
9 | C[C@@H]1O[C@@H](O[C@H]2[C@H](O)C[C@H](c3ccc4c(c3O)C(=O)c3ccc(C[C@@](C)(O)CC(=O)O)c(O)c3C4=O)O[C@@H]2C)CC[C@@H]1O | 6.6 µM | 5.9 µM | 14 µM | 12 µM | –
10 | C[C@@H]1O[C@@H](O[C@H]2CC[C@H](O[C@H]3[C@H](O)C[C@H](c4ccc5c(c4O)C(=O)c4ccc(C[C@@](C)(O)CC(=O)O)c(O)c4C5=O)O[C@@H]3C)O[C@H]2C)C(N)=CC1=O | 17 µM | > 100 µM | 12 µM | 23 µM | –
